Measurements taken from article PMC4767718 (Drugs in R&D, 2015).
Like-named read-outs stand apart in the source and are kept apart here.

Experiments:
[1] = cited from earlier work
[2] = acidic pH / acidic solution; cited from earlier work
[3] = format: in vivo, human; settings: single 50 mg ECT; for half-life: human, plasma, oral, 50 mg, Mean t½ (SD)
Outline: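 Randomized two-way crossover on day 1 of cycles 1 and 2. Fasted arm: ~10 h overnight fast. Fed arm: high-fat meal (54 g fat, 1036 calories) ~30 min predose, ≥75 % eaten. Tablet taken with 240 mL water, then no food for 4 h. Non-compartmental parameters. Ratio 90 % CIs from ANOVA on log data (patient random effect).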

advanced solid tumors = test: Tumor response by RECIST version 1.1; format: in vivo, human
Outline: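 RECIST 1.1 response assessed at baseline, end of cycles 2, 4 and 6, then every 3 cycles (9 weeks) until progression. Oral dosing 40 mg twice daily on days 3–9 of cycles 1–2 (escalation to 50 mg allowed in cycle 2). Afterwards, 40 or 50 mg twice daily on days 1–7 of 21-day cycles.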

[4] = Safety: drug-related adverse events graded by NCI-CTCAE version 3.0; format: in vivo, human
Outline: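 Adverse events monitored throughout and graded by NCI-CTCAE v3.0, alongside regular hematology, clinical chemistry, vital signs and ECOG status. Single oral dose on day 1 of cycles 1–2. Then 40 mg twice daily on days 3–9 (50 mg allowed in cycle 2), followed by 14-day rest. Afterwards, 40 or 50 mg twice daily on days 1–7 of 21-day cycles.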

[5] = dose range of 5–200 mg/day; earlier trials, no reference given; cited from earlier work
[6] = 24 patients, during the first two cycles
[7] = N = 24, all alisertib treatments

For CS(=O)(=O)CCNCc1ccc(-c2ccc3ncnc(Nc4ccc(OCc5cccc(F)c5)c(Cl)c4)c3c2)o1 [Lapatinib], the “AUC increase when administered with food” value ([1]; low-fat meal) is listed as “approximately three”.

In the case of Cc1nc(Nc2ncc(C(=O)Nc3c(C)cccc3Cl)s2)cc(N2CCN(CCO)CC2)n1 [dasatinib], the “Increase in the mean AUC after a high-fat meal” value ([1]; 100 mg dose following a high-fat meal (30 min)) is given as 14%.

In the case of C#Cc1cccc(Nc2ncnc3cc(OCCOC)c(OCCOC)cc23)c1 [erlotinib], the “Change of systemic exposure under fed compared with fasted conditions” value ([1]; single-dose crossover study) is listed as “approximately doubled”.

In the case of COc1cc(Nc2ncc3c(n2)-c2ccc(Cl)cc2C(c2c(F)cccc2OC)=NC3)ccc1C(=O)O [Alisertib], the Solubility [2] is given as “reduced”, the half-life ([3]; fasted state, n = 11) is given as 1000 min and the half-life ([3]; fed state, n = 14) is given as 894 min. The “AUCtlast geometric mean ratio, fed versus fasted (90 % CI)” value [3] was 1.04 (0.80–1.34), the “Cmax geometric mean ratio, fed versus fasted (90 % CI)” value [3] was 0.84 (0.66–1.06) and the “Decrease in geometric mean Cmax after high-fat meal compared with fasted” value [3] was 16%. For the same compound, the “AUCinf geometric mean ratio, fed versus fasted (90 % CI)” value ([3]; n = 11) was 0.94 (0.68–1.32), the “AUCinf geometric mean ratio, fed versus fasted (90 % CI)” value ([3]; n = 11, listed as alisertib) was 0.94 and the “Geometric mean Cmax under fed conditions as % of that under fasted conditions” value ([3]; 90 % CI 66–106) was 84%. The “Geometric mean AUCinf under fed conditions as % of that under fasted conditions” value ([3]; 90 % CI 68–132 %) was 94%, the “Patients with best response of stable disease” value (advanced solid tumors; 24 patients evaluable, alisertib 40 to 50 mg twice daily) was 50% and the “Patients with stable disease lasting more than 3 months” value (advanced solid tumors; of 12 patients with stable disease) was “seven”. The “Discontinuation of treatment due to AEs” value ([4]; 24 patients) was “No patient discontinued treatment due to AEs”, the “Patients reporting at least one drug-related AE” value ([4]; 24 patients) was 96% and the “Patients with AEs considered serious and related to alisertib” value ([4]; 24 patients) was 13%. For the same compound, the “Patients with drug-related grade 3/4 leukopenia” value ([4]; 24 patients) was 38%, the “Patients with drug-related grade 3/4 neutropenia” value ([4]; 24 patients) was 50% and the “Patients with drug-related grade 3/4 thrombocytopenia” value ([4]; 24 patients) was 21%. For the same compound, the “Patients with drug-related grade 3 or higher AEs” value ([4]; 24 patients) was 67%, the “Patients with drug-related alopecia” value ([4]; 24 patients, any grade) was 50% and the “Patients with drug-related diarrhea” value ([4]; 24 patients, any grade) was 25%. The “Patients with drug-related fatigue” value ([4]; 24 patients, any grade) was 21%, the “Patients with drug-related nausea” value ([4]; 24 patients, any grade) was 21% and the “Serious related grade 3/4 febrile neutropenia” value [4, 6] was 2 n. For the same compound, the “Serious related grade 3 neutropenia” value [4, 6] was 1 n, the “Drug-related AST increased, all grades” value [4, 7] was 3 (13) n (%) and the “Drug-related AST increased, grade ≥3” value [4, 7] was 0 n (%). The “Drug-related alopecia, all grades” value [4, 7] was 12 (50) n (%), the “Drug-related alopecia, grade ≥3” value [4, 7] was 0 n (%) and the “Drug-related anemia, all grades” value [4, 7] was 7 (29) n (%). For the same compound, the “Drug-related anemia, grade ≥3” value [4, 7] was 3 (13) n (%), the “Drug-related anorexia, all grades” value [4, 7] was 4 (17) n (%) and the “Drug-related anorexia, grade ≥3” value [4, 7] was 0 n (%). The “Drug-related diarrhea, all grades” value [4, 7] was 6 (25) n (%), the “Drug-related diarrhea, grade ≥3” value [4, 7] was 1 (4) n (%) and the “Drug-related fatigue, all grades” value [4, 7] was 5 (21) n (%). For the same compound, the “Drug-related fatigue, grade ≥3” value [4, 7] was 1 (4) n (%), the “Drug-related febrile neutropenia, all grades” value [4, 7] was 2 (8) n (%) and the “Drug-related febrile neutropenia, grade ≥3” value [4, 7] was 2 (8) n (%). For the same compound, the “Drug-related leukopenia, all grades” value [4, 7] was 13 (54) n (%), the “Drug-related leukopenia, grade ≥3” value [4, 7] was 9 (38) n (%) and the “Drug-related nausea, all grades” value [4, 7] was 5 (21) n (%). For the same compound, the “Drug-related nausea, grade ≥3” value [4, 7] was 0 n (%), the “Drug-related neutropenia, all grades” value [4, 7] was 17 (71) n (%) and the “Drug-related neutropenia, grade ≥3” value [4, 7] was 12 (50) n (%). For the same compound, the “Drug-related stomatitis, all grades” value [4, 7] was 4 (17) n (%), the “Drug-related stomatitis, grade ≥3” value [4, 7] was 0 n (%) and the “Drug-related thrombocytopenia, all grades” value [4, 7] was 7 (29) n (%). For the same compound, the “Drug-related thrombocytopenia, grade ≥3” value [4, 7] was 5 (21) n (%) and the “Pharmacokinetics, dose linearity” value [5] was “linear”.

In the case of COc1cc2ncnc(Nc3ccc(F)c(Cl)c3)c2cc1OCCCN1CCOCC1 [gefitinib], the “Effect of food on systemic exposure” value [1] is given as “unaffected by food”.
